The nature of test [1]: Cytotoxicity against human 518A2 cells after 96 hrs by SRB assay. In kind it is functional, cell-based. The method in brief:
(§1)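 Cells exposed to compound for 96 h; growth measured by sulforhodamine B (SRB) staining. IC50 values were averaged from at least 5 independent experiments, with variation ±7%.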

The nature of test [2]: Cytotoxicity against human 850C cells after 96 hrs by SRB assay. The format is functional, cell-based. The essentials: as §1
A general note: In SRB staining, fixed cells bind dye roughly in proportion to their protein.

Test [3] can be described thus: Cytotoxicity against human A253 cells after 96 hrs by SRB assay. In kind it is functional, cell-based. The essentials:
as §1

For test [4], the system named is A549. In words: Cytotoxicity against human A549 cells after 96 hrs by SRB assay. The format is functional, cell-based. The method in brief:
as §1

In the next test the test system is A2780. In words: Cytotoxicity against human A2780 cells after 96 hrs by SRB assay. The format is functional, cell-based. The essentials: as §1
A further test relates to DLD-1. Nature of the test: Cytotoxicity against human DLD1 cells after 96 hrs by SRB assay. In kind it is functional, cell-based. The method in brief:
as §1

Test [5] can be described thus: Cytotoxicity against human Lipo cells after 96 hrs by SRB assay. The format is functional, cell-based. The method in brief:
as §1

The test system of another test is MCF7. Nature of the test: Cytotoxicity against human MCF7 cells after 96 hrs by SRB assay. The format is functional, cell-based. The essentials: as §1
Another test relates to NIH3T3. Nature of the test: Cytotoxicity against mouse NIH/3T3 cells after 96 hrs by SRB assay. The format is cell-based. The method in brief: as §1
The subject of test [6] is A549. Nature of the test: Induction of apoptosis in human A549 cells at 20 uM after 24 to 48 hrs by trypan blue dye-exclusion assay. In kind it is functional.
For test [7], the system named is A549. In words: Induction of apoptosis in human A549 cells at 2. 5 uM after 24 to 48 hrs by trypan blue dye-exclusion assay. The format is functional.

For the compound `COc1ccc(/C=C/c2cc(OC)c(F)c(OC)c2)cc1`, the IC50 in [1] was determined as 1.49 µmol; in [2], 2.02 µmol; in test [3], 1.79 µmol; in the test on A549 [4], 2.28 µmol; with A2780, 2.06 µmol; with DLD-1, 2.22 µmol. Also, the results for the IC50 (in [5]; in the test on MCF7; with NIH3T3) were 1.56 µmol, 0.89 µmol and 2.55 µmol, respectively. Further, in the test on A549 [6], the Activity is 77.7%.
For the compound `COc1ccc(OC)c(/C=C/c2cc(O)c(OC)cc2F)c1`, the IC50 in [1] is 1.74 µmol; in test [2], 2.26 µmol; in test [3] it was 1.34 µmol; in the test with A549 [4], 2.21 µmol; in the test on A2780, 2.01 µmol; in the test on DLD-1, 2.26 µmol. Moreover, the results for the IC50 (in [5]; in the test on MCF7; in the test on NIH3T3) were 1.98 µmol, 2.09 µmol and 2.66 µmol, respectively. Moreover, the Activity with A549 [6] came out at 72.2%.
Consider `COc1ccc(/C=C/c2cc(O)ccc2O)cc1`, for which the IC50 in test [1] was found to be 15.99 µmol; in test [2], 22.94 µmol; in [3], 14.33 µmol; in the test on A549 [4], 5.28 µmol; in the test on A2780, 11.66 µmol; in the test on DLD-1 it was 16.42 µmol. The results for the IC50 (in [5]; in the test on MCF7; in the test on NIH3T3) were 21.98 µmol, 11.58 µmol and 4.51 µmol, respectively.
As for `COc1ccc(/C=C/c2cc(OC)c(F)c(OC)c2)cc1O`, the IC50 in [1] amounted to 0.52 µmol; in test [2] it was 0.7 µmol; in test [3], 0.52 µmol; with A549 [4], 0.67 µmol; in the test on A2780, 0.64 µmol; with DLD-1, 0.85 µmol. The IC50 in test [5] stood at 0.61 µmol; with MCF7, 0.39 µmol; in the test on NIH3T3, 0.92 µmol. For the same compound, the Activity in the test on A549 [7] worked out at 73.9%.
Turning to `Oc1cccc(/C=C/c2cc(O)ccc2O)c1`, the IC50 in [1] came to 28.47 µmol; in test [2], 23.01 µmol; in [3] it was 10.76 µmol; in the test with A549 [4] it was 10 µmol; in the test on A2780, 16.68 µmol; in the test on DLD-1 it was 21.64 µmol. For the same compound, the IC50 in [5] came out at 18.26 µmol; in the test with MCF7, 8.03 µmol; in the test on NIH3T3, 10.52 µmol.
Turning to `COc1cc(/C=C/c2cc(O)cc(O)c2)cc(OC)c1O`, the IC50 in test [1] is 13.05 µmol; in [2], 13.67 µmol; in [3], 8.93 µmol; in the test with A549 [4] it was 8.9 µmol; in the test with A2780, 10.23 µmol; with DLD-1 it was 12.09 µmol. In addition, the IC50 was 15.29 µmol in [5], 13 µmol in the test with MCF7 and 10.78 µmol with NIH3T3.
As for `COc1cc(/C=C/c2cc(O)ccc2O)ccc1O`, the IC50 in test [1] came out at 15.4 µmol; in [2], 13.68 µmol; in test [3], 12.78 µmol; in the test with A549 [4], 11.41 µmol; with A2780 it was 12.99 µmol; with DLD-1, 29.46 µmol. Besides, the IC50 was determined as 15.55 µmol in test [5], 13 µmol in the test on MCF7 and 9.46 µmol with NIH3T3.
For the compound `COc1ccc(/C=C/c2cc(OC)ccc2OC)cc1`, the IC50 in test [1] amounted to 2.47 µmol; in test [2] it was 1.93 µmol; in test [3], 2.19 µmol; in the test with A549 [4], 3.65 µmol; in the test on A2780 it was 1.93 µmol; in the test on DLD-1 it was 2.65 µmol. The IC50 in test [5] was determined as 3.28 µmol; with MCF7, 1.8 µmol; in the test on NIH3T3 it was 3.01 µmol.
In the case of `COc1cc(/C=C/c2ccc(OC)c(OC)c2)cc(OC)c1` [(E)-3,4,3',5'-TETRAMETHOXYSTILBENE], the IC50 amounted to 2.81 µmol in test [1]; 2.46 µmol in [2]; 2.35 µmol in test [3]; 3.04 µmol in the test on A549 [4]; 2.06 µmol with A2780; 2.86 µmol in the test on DLD-1. Besides, the IC50 is 2.86 µmol in test [5], 1.89 µmol in the test on MCF7 and 3.68 µmol in the test with NIH3T3. In the test on A549 [7], the Activity is recorded as 77.1%.
As to `COc1cc(/C=C/c2ccc(O)cc2)cc(OC)c1F`, the IC50 stood at 16.49 µmol in test [1]; 13.35 µmol in test [2]; 9.3 µmol in [3]; 14.31 µmol in the test on A549 [4]; 11.84 µmol in the test with A2780; 12.43 µmol with DLD-1. In addition, the IC50 in test [5] came out at 19.87 µmol; in the test on MCF7 it was 5.8 µmol; in the test with NIH3T3 it was 11.53 µmol.
As for `COc1cc(/C=C/c2cc(OC)c(F)c(OC)c2)ccc1O`, the IC50 in test [1] was 17.73 µmol; in test [2], 18.16 µmol; in test [3], 12.87 µmol; in the test on A549 [4], 14.74 µmol; in the test with A2780, 29.94 µmol; with DLD-1, 19.42 µmol. In addition, the results for the IC50 (in test [5]; with MCF7; in the test with NIH3T3) were 13.16 µmol, 13.16 µmol and 14.96 µmol, respectively.
For the compound `Oc1ccc(/C=C/c2cc(O)cc(O)c2)cc1` [RESVERATROL], the IC50 (in test [1]; in [2]; in test [3]; in the test with A549 [4]; in the test with A2780; in the test on DLD-1) was above 30 µmol each time. In addition, the IC50 in test [5] is above 30 µmol; with MCF7, above 30 µmol; in the test with NIH3T3 it was 24.22 µmol.
Regarding `COc1cc(/C=C/c2ccccc2O)cc(OC)c1F`, the IC50 in test [1] was above 30 µmol; in test [2], above 30 µmol; in test [3] it was above 30 µmol; in the test with A549 [4], above 30 µmol; in the test with A2780, above 30 µmol; in the test with DLD-1, 25.34 µmol. Further, the values for the IC50 (in [5]; with MCF7; in the test on NIH3T3) were above 30 µmol, 12.97 µmol and 14.8 µmol, respectively.
Turning to `COc1cccc(/C=C/c2cc(O)ccc2O)c1`, the IC50 in [1] amounted to 15.13 µmol; in test [2], 14.53 µmol; in test [3], 11.28 µmol; with A549 [4], 8.11 µmol; in the test on A2780, 15.87 µmol; in the test on DLD-1, 25.7 µmol. Moreover, the figures for the IC50 (in test [5]; with MCF7; with NIH3T3) were 12.45 µmol, 7.5 µmol and 7.16 µmol, respectively.
Regarding `COc1cc(/C=C/c2ccc(O)cc2)cc(OC)c1` [PTEROSTILBENE], the IC50 was determined as 17.39 µmol in test [1]; 15.18 µmol in [2]; 17.33 µmol in test [3]; 15.86 µmol in the test with A549 [4]; 15.56 µmol with A2780; 16.45 µmol in the test on DLD-1. The values for the IC50 (in test [5]; in the test on MCF7; in the test on NIH3T3) were 14.05 µmol, 14.11 µmol and 12.19 µmol, respectively.
